{"source": "ChEMBL document CHEMBL1149430", "about": "“Optimization of diarylamines as non-nucleoside inhibitors of HIV-1 reverse transcriptase” (Bioorg Med Chem Lett, 2006)", "key": {"[1]": {"test_system": "Human immunodeficiency virus 1", "experiment": "Antiviral activity against HIV1 3B in MT2 cells by MTT assay", "type": "functional, organism-based", "procedure,_shortened": "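HIV-1 IIIB infection of MT-2 human T cells, with MTT colorimetric read-out of cell protection.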"}, "MT2": {"test_system": "MT2", "experiment": "Cytotoxicity against human MT2 cells by MTT assay", "type": "functional"}, "[2]": {"conditions": "Human immunodeficiency virus 1, 3B, MT2, read-out: EC50; call rule not given here"}}}
{"compound": "CC(C)=CCOc1cc(Nc2nc(C)cc(N)n2)ccc1Cl", "values": [{"measurement": "EC50", "setting": "[1]; mt2", "result": "Not Active"}, {"measurement": "CC50", "setting": "MT2", "result": "< 0.004", "unit": "µM"}]}
{"compound": "N#Cc1ccc(Nc2nccs2)cc1OCc1ccco1", "values": [{"measurement": "EC50", "setting": "[1]; [2]", "result": 1.2, "unit": "µM"}, {"measurement": "CC50", "setting": "MT2", "result": 18, "unit": "µM"}]}
{"compound": "COCc1ccnc(Nc2ccc(Cl)c(OCC=C(C)C)c2)n1", "values": [{"measurement": "EC50", "setting": "[1]; mt2", "result": "Not Active"}, {"measurement": "CC50", "setting": "MT2", "result": "> 25", "unit": "µM"}]}
{"compound": "COc1ccnc(Nc2ccc(C)c(OCC=C(C)C)c2)n1", "values": [{"measurement": "EC50", "setting": "[1]; [2]", "result": 0.32, "unit": "µM"}, {"measurement": "CC50", "setting": "MT2", "result": 41, "unit": "µM"}]}
{"compound": "Clc1ccc(Nc2nccs2)cc1OCc1ccco1", "values": [{"measurement": "EC50", "setting": "[1]; [2]", "result": 4, "unit": "µM"}, {"measurement": "CC50", "setting": "MT2", "result": 18, "unit": "µM"}]}
{"compound": "N#Cc1ccc(Nc2nccs2)cc1OCC1=CCCC1", "values": [{"measurement": "EC50", "setting": "[1]; mt2", "result": "Not Active"}, {"measurement": "CC50", "setting": "MT2", "result": 1.7, "unit": "µM"}]}
{"compound": "Clc1ccc(Nc2nccs2)cc1OCC1CCCCC1", "values": [{"measurement": "EC50", "setting": "[1]; mt2", "result": "Not Active"}, {"measurement": "CC50", "setting": "MT2", "result": 15, "unit": "µM"}]}
{"compound": "CC(C)=CCOc1cc(Nc2nccs2)ccc1C#N", "values": [{"measurement": "CC50", "setting": "MT2", "result": 0.75, "unit": "µM"}]}
{"compound": "N#Cc1ccc(Nc2nccs2)cc1OCc1nccs1", "values": [{"measurement": "EC50", "setting": "[1]; [2]", "result": 4.5, "unit": "µM"}, {"measurement": "CC50", "setting": "MT2", "result": 20, "unit": "µM"}]}
{"compound": "CC1=C(COc2cc(Nc3nccs3)ccc2Cl)CCC1", "values": [{"measurement": "EC50", "setting": "[1]; mt2", "result": "Not Active"}, {"measurement": "CC50", "setting": "MT2", "result": 11, "unit": "µM"}]}
{"compound": "Clc1ccc(Nc2nccs2)cc1OCc1ccsc1", "values": [{"measurement": "EC50", "setting": "[1]; [2]", "result": 5.5, "unit": "µM"}, {"measurement": "CC50", "setting": "MT2", "result": 38, "unit": "µM"}]}
{"compound": "CC(C)=CCOc1cc(Nc2nccc(CO)n2)ccc1Cl", "values": [{"measurement": "EC50", "setting": "[1]; mt2", "result": "Not Active"}, {"measurement": "CC50", "setting": "MT2", "result": 0.22, "unit": "µM"}]}
{"compound": "Clc1ccc(Nc2nccs2)cc1OCc1nccs1", "values": [{"measurement": "EC50", "setting": "[1]; mt2", "result": "Not Active"}, {"measurement": "CC50", "setting": "MT2", "result": 20, "unit": "µM"}]}
{"compound": "N#Cc1ccc(Nc2nccs2)cc1OCc1ccoc1", "values": [{"measurement": "EC50", "setting": "[1]; mt2", "result": "Not Active"}, {"measurement": "CC50", "setting": "MT2", "result": 4, "unit": "µM"}]}
{"compound": "COc1cc(N)nc(Nc2ccc(Cl)c(OCC=C(C)C)c2)n1", "values": [{"measurement": "CC50", "setting": "MT2", "result": 19, "unit": "µM"}]}
{"compound": "N#Cc1ccc(Nc2nccs2)cc1OCc1cccs1", "values": [{"measurement": "EC50", "setting": "[1]; mt2", "result": "Not Active"}, {"measurement": "CC50", "setting": "MT2", "result": 4.1, "unit": "µM"}]}
{"compound": "Clc1ccc(Nc2nccs2)cc1OCc1cccs1", "values": [{"measurement": "EC50", "setting": "[1]; [2]", "result": 10, "unit": "µM"}, {"measurement": "CC50", "setting": "MT2", "result": 38, "unit": "µM"}]}
{"compound": "COc1ccc(Nc2nc(CO)cs2)cc1OCC=C(C)C", "values": [{"measurement": "EC50", "setting": "[1]; [2]", "result": 9, "unit": "µM"}, {"measurement": "CC50", "setting": "MT2", "result": 80, "unit": "µM"}]}
{"compound": "CSc1ccnc(Nc2ccc(Cl)c(OCC=C(C)C)c2)n1", "values": [{"measurement": "CC50", "setting": "MT2", "result": 2.8, "unit": "µM"}]}
{"compound": "COc1cc(OC)nc(Nc2ccc(Cl)c(OCC=C(C)C)c2)n1", "values": [{"measurement": "CC50", "setting": "MT2", "result": 28, "unit": "µM"}]}
{"compound": "CC(C)=CCOc1cc(Nc2nccs2)ccc1C(=O)O", "values": [{"measurement": "EC50", "setting": "[1]; mt2", "result": "Not Active"}, {"measurement": "CC50", "setting": "MT2", "result": 17, "unit": "µM"}]}
{"compound": "Clc1ccc(Nc2nccs2)cc1OCc1ccccc1", "values": [{"measurement": "EC50", "setting": "[1]; [2]", "result": 6, "unit": "µM"}, {"measurement": "CC50", "setting": "MT2", "result": 17, "unit": "µM"}]}
{"compound": "Clc1ccc(Nc2nccs2)cc1OCC1=CCCC1", "values": [{"measurement": "EC50", "setting": "[1]; [2]", "result": 5, "unit": "µM"}, {"measurement": "CC50", "setting": "MT2", "result": 15, "unit": "µM"}]}
{"compound": "N#Cc1ccc(Nc2nccs2)cc1OCc1ccsc1", "values": [{"measurement": "EC50", "setting": "[1]; mt2", "result": "Not Active"}, {"measurement": "CC50", "setting": "MT2", "result": 1.1, "unit": "µM"}]}
{"compound": "CC(C)=CCOc1cc(Nc2ncc(Br)c(N)n2)ccc1Cl", "values": [{"measurement": "EC50", "setting": "[1]; [2]", "result": 0.7, "unit": "µM"}, {"measurement": "CC50", "setting": "MT2", "result": 12, "unit": "µM"}]}
{"compound": "Clc1ccc(Nc2nccs2)cc1OCc1ccoc1", "values": [{"measurement": "EC50", "setting": "[1]; [2]", "result": 7, "unit": "µM"}, {"measurement": "CC50", "setting": "MT2", "result": 26, "unit": "µM"}]}
{"compound": "CC(C)=CCOc1cc(Nc2ncccn2)ccc1Cl", "values": [{"measurement": "CC50", "setting": "MT2", "result": 2.5, "unit": "µM"}]}
{"compound": "CC/C(C)=C\\COc1cc(Nc2nccs2)ccc1Cl", "values": [{"measurement": "EC50", "setting": "[1]; [2]", "result": 1, "unit": "µM"}, {"measurement": "CC50", "setting": "MT2", "result": 18, "unit": "µM"}]}
{"compound": "CC(C)=CCOc1cc(Nc2nc(N)cc(Cl)n2)ccc1Cl", "values": [{"measurement": "EC50", "setting": "[1]; mt2", "result": "Not Active"}, {"measurement": "CC50", "setting": "MT2", "result": 0.014, "unit": "µM"}]}
